STAT1 act = STAT1 signaling activators, primary screen, cell-based, HTS, luciferase reporter. activation (% of control), % at 5.5 µM. NIH 3T3 STAT1-luciferase reporter, IFN-gamma, luminescence; 100% = IFN-gamma alone, no compound. actives 2.6% (n = 200,000);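 active = activation above the screen-wide mean activation plus 3 SD, cut at about 130% in these data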;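 also: raw ratio to IFN-gamma control signal so 100% means no change and 0% no light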
NF-kB expr up = activators of NF-kB expression in neurons, primary screen, cell-based, HTS; human neuronal cells, NF-kB reporter expression; hits give high values; fold change at 12.5 µM; actives 1.6% (n = 190,000); AID 1239, 2008; in the data active = fold change above about 3.3
FLuc stim CS = FLuc activators, initial screening, artefact control for FLuc-dependent activation tests, biochemical, ATPlite luminescence. ATPlite luciferase biochemical, 10 min; 0 = ATP-free wells, 1 = DMSO control. Luciferin 4-monooxygenase (Photinus pyralis), P08659. AID 1027, 2008. activation factor at 10 µM. 200,000 tested, under 10 active;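 active = luciferase activation factor, scaled between plate controls, of at least 2 with compound at 10 µM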
Target sequence (P08659 whole entry, looked up): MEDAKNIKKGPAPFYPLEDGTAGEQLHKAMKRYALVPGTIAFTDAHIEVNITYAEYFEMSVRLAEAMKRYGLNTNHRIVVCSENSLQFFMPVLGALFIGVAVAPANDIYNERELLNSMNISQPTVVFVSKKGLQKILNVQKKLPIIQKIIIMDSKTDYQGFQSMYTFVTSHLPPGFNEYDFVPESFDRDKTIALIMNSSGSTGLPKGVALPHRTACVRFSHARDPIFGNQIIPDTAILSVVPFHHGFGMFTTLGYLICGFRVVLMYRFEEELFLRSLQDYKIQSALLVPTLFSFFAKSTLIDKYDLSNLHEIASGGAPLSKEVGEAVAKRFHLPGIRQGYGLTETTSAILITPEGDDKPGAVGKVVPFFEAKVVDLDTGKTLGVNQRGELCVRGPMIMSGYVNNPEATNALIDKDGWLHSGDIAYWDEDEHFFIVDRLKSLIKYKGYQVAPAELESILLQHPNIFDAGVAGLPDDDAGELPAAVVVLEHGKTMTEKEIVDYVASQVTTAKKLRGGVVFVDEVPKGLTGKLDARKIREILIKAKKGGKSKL
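test system = cell-free luciferase reagent | medium = PBS as buffer for the ATP substrate | dosing = test compounds dosed from 2 mM stocks in 100% DMSO | incubation = 10 min at ambient temperature | detection = luminescence measurement of luciferase light output | benchmarks = low control with PBS replacing ATP, high control enzyme plus ATP without compound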
APP 5'UTR act = activators of APP 5'UTR luciferase reporter, primary screen, SH-SY5Y cells; SH-SY5Y APP 5'UTR luciferase reporter, luminescence; zero percent = DMSO vehicle wells; activation, % at 2 µM; actives 1% (n = 190,000); AID 1276, 2008;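 active = activation above a set limit, based on mean plus 3 SD of controls, cut at about 140% in these data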
FLuc inhib CS = firefly luciferase enzyme inhibitors, primary screen, artefact control for luciferase-based inhibitor screens, biochemical, luminescence, ATPLite; Luciferin 4-monooxygenase (Photinus pyralis), P08659; 10 min; inhibition, % at 10 µM; actives 1.5% (n = 200,000); AID 1006, 2008;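 active = inhibition above about 50% when tested at 10 µM, limit read from the data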
Pf gametocyte = late stage P. falciparum gametocyte viability inhibitors, primary screen, ATP luminescence, HTS | P. falciparum stage V gametocytes, 24 h | inhibition, % at 10.9 µM | actives 0.065% (n = 150,000) | AID 743093, 2013;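 active = inhibition above the mean plus 3 SD of compounds within the control limits, set per campaign, cut at about 38% in these data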;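 also: 0% = DMSO wells and 100% = medium only without gametocytes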
* hit, by the source's call; · = no result given. A selection: hits, their analogues and other compounds. The true share with any hit is near 3.5%.

SMILES	STAT1 act	NF-kB expr up	FLuc stim CS	APP 5'UTR act	FLuc inhib CS	Pf gametocyte
O=S(=O)(NCC1CN(S(=O)(=O)c2c(F)cccc2F)C1)c1ccc2c(c1)OCCO2	·	·	·	·	·	-40
Cc1ccc(/C=C/c2nc3ccccc3s2)s1	60	2.5	0.1	99	91*	·
c1cnc(SCCOc2ccc3c(c2)CCC3)nc1	150*	7.2*	0.8	·	17	12
O=C1C2C3CCC(C3)C2C(=O)N1c1ccc(OS(=O)(=O)c2ccccc2)cc1 (configuration not stated)	137*	1.7	0.9	106	10	-22
CCCNC(=O)c1cc2c3ccccc3n(C)c2s1	98	0.84	1	·	-2	3
Cc1cc(S(=O)(=O)NCCc2ccccc2)c(C)s1	101	1.1	1	-2	-3	7
O=C(N/N=C\c1ccc2c(c1)OCO2)c1ccco1	147*	2.4	0.2	97	75*	-7
O=C(CCC(=O)Nc1ccccc1)NNC(=O)c1cccs1	97	1	1.1	13	-6	·
Cc1cc(/C=C2/C(=O)NN(c3ccccc3)C2=O)c(C)n1-c1ccc(O)cc1	119	0.64	0	117	95*	-22
CC1(C)CC(/C=C/c2ccccc2)=Nc2ccccc2N1	·	·	·	·	·	-17
CCNS(=O)(=O)c1ccc(NC(=O)Cn2cc([N+](=O)[O-])cn2)cc1	106	0.92	1	1	-1	·
Clc1ccc(SCc2cn3ccsc3n2)cc1	134*	2.3	0.8	72	20	·
COc1cc2sc(-c3ccc(S(C)(=O)=O)cc3)c(C(=O)NCc3ccc(C)o3)c2cc1OC	·	·	·	·	·	-9
O=C(/C=C/Nc1ccc(Br)cc1F)c1ccco1	25	4.7*	0	135	97*	-12
CCN(CC)S(=O)(=O)c1ccc(OC)c(NS(=O)(=O)Cc2ccccc2)c1	·	·	·	·	·	5
O=[N+]([O-])c1ccc2nc(-c3ccccc3)[nH]c2c1	141*	1.3	0.7	109	27	15
Cc1ccc(NC(=O)C2CCN(c3cnccn3)CC2)cc1C	105	0.85	1	24	-5	22
C=CCN=C1NN=C(c2cc(C)n(CCOC)c2C)CS1	78	0.2	0.1	2	89*	2
COc1ccc(C2=NCN(c3ccc(C)cc3)C(=S)N2)cc1	113	1.8	1.1	54	-5	·
CC(OC(=O)C1=COCCO1)C(=O)Nc1ccccc1C#N (configuration not stated)	105	0.99	1.1	-4	-10	-20
O=C1CCN(Cc2cccnc2)CCN1[C@H](CO)Cc1ccccc1	·	·	·	·	·	18
c1csc(-c2noc(COc3ccc4c(c3)CCCC4)n2)c1	132*	4.4*	0.9	126	5	·
COc1ccc(/C=N/Nc2nc3ccccc3s2)cc1O	121	4.6*	0.2	136*	83*	-1
COc1ccc(/C=N/NC(=O)c2nc(-c3ccccc3)cc(-c3ccccc3)n2)cc1O	131*	0.6	0.9	11	14	-21
COc1cc(/C(C)=N/NC(=O)CN2CCN(S(=O)(=O)c3ccc(C)cc3)CC2)ccc1O	·	·	·	·	·	39*
SMILES	STAT1 act	NF-kB expr up	FLuc stim CS	APP 5'UTR act	FLuc inhib CS	Pf gametocyte
CCN(CC)c1ccc(/C=C(\C#N)c2ccccn2)cc1	92	1.9	0.2	160*	85*	·
O=C(N/N=C\c1cccc(OC(=O)c2ccco2)c1)c1ccc2c(c1)OCO2	118	5.1*	0.3	83	70*	13
CC1CCN(Cc2nc(-c3ccccc3)no2)CC1	142*	3.4*	·	75	·	5
CCCCSc1nsc(NC(C)=O)n1	127	3.2	0.9	142*	6	1
Cc1ccnc(NS(=O)(=O)c2ccc(NC(=O)c3ccc([N+](=O)[O-])s3)cc2)n1	87	5.7*	1	16	3	·
COc1ccc(F)cc1-c1nc(N)nc(N)n1	·	·	·	·	·	20
O=C(OCC(=O)N1CCOCC1)c1ccccc1SCC(=O)N1CCCC1	101	1.1	1.1	5	-7	-3
CCc1cc[n+](-c2nc3ccccc3nc2C(=C=[N-])C#N)cc1	100	5*	1.1	7	-6	16
O=C(Nc1ccc2c3c(cccc13)CC2)c1ccc(Br)o1	131*	2	1	16	-3	·
O=C(COc1ccccc1)Nc1nc2ccccc2[nH]1	129*	2.6	0.5	56	48	16
COc1cc(OC)cc(C(=O)/C=C2\Sc3ccccc3N2C)c1	131*	1.8	0.8	44	15	4
COC(c1ccccc1)c1nnc(CCC(=O)N(C)C(C2CC2)C2CC2)o1 (configuration not stated)	131*	2.6	1	44	-5	·
COc1ccc(C(=O)O/N=C2\CCS(=O)(=O)c3sccc32)cc1	111	1.9	0.7	14	30	26
O=C(NNC(=S)Nc1ccccc1)c1cccs1	130*	2.5	0.6	66	44	·
Brc1ccc(-c2noc(CCc3ccccc3)n2)cc1	101	·	·	18	·	10
Cc1cc(Cl)n2ncc(-c3ccccc3)c2n1	·	·	·	·	·	-22
Cc1ccnc(NC(=O)Nc2ccc3c(c2)OCO3)c1	146*	4.9*	0.4	144*	58*	13
Cc1ccc(S(=O)(=O)N2CCOCC2)cc1NC(=O)COC(=O)CNC(=O)c1ccc(Oc2ccccc2)cc1	100	0.91	0.3	16	73*	4
COc1ccccc1Oc1ccc2c(c1)C(=O)N(CC1CCCO1)C2=O (configuration not stated)	·	·	·	·	·	-6
c1ccc(COc2ccc(OCCCN3CCCC3)cc2)cc1	104	2	0.4	99	58*	11
O=C(NCC(=O)N(c1cccnc1)C(C(=O)NC1CCCC1)c1cccs1)c1cccs1 (configuration not stated)	99	0.94	1	15	-3	-4
CCNC(=O)c1c(NC(=O)c2cc(-c3cc(C)cc(C)c3O)n[nH]2)sc2c1CCCC2	·	·	·	·	·	2
